Measurements taken from the EternaBench riboswitch data.

Tested on: MS2 coat protein
Assay: apparent Kd, MS2 coat protein; higher = weaker binding; RNA-MaP array; FMN 200 µM where present
Method in brief: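 Designs were transcribed by stalled E. coli RNA polymerase on Illumina sequencing-chip clusters. They were titrated with SNAP-549-labelled MS2 coat protein from 0.7 or 1.5 nM, doubling to 3 µM, without and then with constant ligand. Buffer: 100 mM Tris-HCl pH 7.5, 80 mM KCl, 4 mM MgCl2, BSA, DTT, yeast tRNA, Tween-20. Green signal was normalised to red-channel RNA signal and control-cluster median Fmax. Apparent Kd is the median of filtered per-cluster binding-curve fits.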

[1] = designed as: OFF switch for flavin mononucleotide, no ligand
[2] = ligand present: flavin mononucleotide, designed as: OFF switch for flavin mononucleotide
[3] = designed as: ON switch for flavin mononucleotide, no ligand
[4] = ligand present: flavin mononucleotide, designed as: ON switch for flavin mononucleotide

For “AUGAGAAAAGCAGGAUAUCUAUUGUCUCAGAAACAUGAGGAUCACCCAUGUAGAGAAGGGCUAAGACCGACUCUUCGGAGUUGA”, the “apparent Kd” value [1] was 9.66 nM and the “apparent Kd” value [2] was 9.77 nM.
In the case of “CUAUAGAUAUCAGGAUAUCUAUUUCCUACAUGAGGAUCACCCAUGUAGAGGAUCACCCAUGUAAAGGAGAAGGGAUAUCUAUAG”, the “apparent Kd” value [3] is reported as 91.3 nM and the “apparent Kd” value [4] is reported as 20.4 nM.
“UUCUUGUGAGGAUAUCAGUAGUAAAUAAAUAAAAUUACUACUGAGAAGGCACAUGAGGAUCACCCAUGUUCCUU” was tested, and the “apparent Kd” value [1] was 14.6 nM and the “apparent Kd” value [2] was 32.9 nM.
“AGCUUCGGUGUCAGGAUAUGGGAAAGGGAACUUACCCAGAAGGGACAUGAGGAUCACCCAUGUGGCUUGACAUG” was tested, and the “apparent Kd” value [1] was 45.3 nM and the “apparent Kd” value [2] was 109 nM.
“GACAGCGACACAGGAUAUGUCAAUUUUACAUGAGGAUCACCCAUGUCCGAAGCAGAAGGGUGAUCGCGCGCAAACUAAGCCAUG” was tested, and the “apparent Kd” value [3] was 80.5 nM and the “apparent Kd” value [4] was 70.5 nM.
For “AAUUGACACGUAGGAUAUCGCUUUAAUUUAACACGAGAAGGACGUACAUGAGGAUCACCCAUGUUAAAUGGUGUAGAUUAAUUG”, the “apparent Kd” value [1] was 167 nM and the “apparent Kd” value [2] was 382 nM.
“AUAUUGUGAGGAUAUGAACUUAGUAUCGAAAGAUACUAACUUCAGAAGGCACAUGAGGAUCACCCAUGUUUCUC” was tested, and the “apparent Kd” value [1] was 72.3 nM and the “apparent Kd” value [2] was 689 nM.
In the case of “UAACAAAUUGUCAGGAUAUCAUUCCCGGCCCAGAGUGAGAAGGGACAUGAGGAUCACCCAUGUAUGAUUCUCAC”, the “apparent Kd” value [1] is reported as 16.1 nM and the “apparent Kd” value [2] is reported as 15.3 nM.
With “CUCCGUGGCGAGAAGGGCGGGAUUUUAGGUUCUGUAGGAUAUCGAAACAUGAGGAUCACCCAUGUAUUGAUCGGGUGCAGUGUG” the “apparent Kd” value [1] was 22 nM and the “apparent Kd” value [2] was 23.2 nM.
In the case of “AGACUGCGUAGAAUUAGCAGCUGACAGGAUAUGACAUGAGGAUCACCCAUGUGAACUACAAAGGAUCAGAAGGGUCACGACACA”, the “apparent Kd” value [1] is reported as 18.6 nM and the “apparent Kd” value [2] is reported as 30.3 nM.
For “CAGUACUGAGGAUAUACAUGAGGAUCACCCAUGUAUCCUAGCUAGGAAACUAGCAAAUGUAGAAGGCAGUACUG”, the “apparent Kd” value [1] was 62.5 nM and the “apparent Kd” value [2] was 458 nM.
In the case of “GUAGCAUAGACAGGAUAUUCAUAUAAUAAAUAAACAUGAGGAUCACCCAUGUGGCGAAAGCCUUGGGAGAAGGGUCAAUGCUAC”, the “apparent Kd” value [3] is reported as 1070 nM and the “apparent Kd” value [4] is reported as 82.1 nM.
For “GAACAUGAGGAUCACCCAUGUUCUCCAGAAGGCCGUACAUUUAAAAGUGGAUGGAUUAGUAUUGCGGAGGAUAUGGAGGUGCAA”, the “apparent Kd” value [3] was 102 nM and the “apparent Kd” value [4] was 61.1 nM.
In the case of “AAUUAUAGGUAGAAGGUACUGUAUUAUGUGUUGUAAGGAUAUACUAUAUUAUUAGUUCUCAAGUUACAUGAGGAUCACCCAUGU”, the “apparent Kd” value [3] is reported as 10.3 nM and the “apparent Kd” value [4] is reported as 8.02 nM.
“AACGAUCUAGGAUAUACAUGAGGAUCACCCAUGUAAGAGCUCAAACCGAGCUCCCUCUGUAGAAGGAGGUCAAA” was tested, and the “apparent Kd” value [1] was 54.5 nM and the “apparent Kd” value [2] was 45.9 nM.
For “UCUGAGGUCACAGGAUAUCAUACGUCGGCACGUUGAGAAGGGUGACCGAGCUACAUGAGGAUCACCCAUGUGCUGUCGUAACAA”, the “apparent Kd” value [3] was 85.4 nM and the “apparent Kd” value [4] was 164 nM.
“CUCUUGUCAGGAUAUCUAAGCUGCCUCCCAGUAGCCGAAUUAGAGAAGGGACAUGAGGAUCACCCAUGUAAACG” was tested, and the “apparent Kd” value [1] was 105 nM and the “apparent Kd” value [2] was 34.2 nM.
“AAAAUGUGAGGAUAUCACGGAACUCCGCGUGACGGAGCUCCUGAGAAGGCACAUGAGGAUCACCCAUGUCCUGU” was tested, and the “apparent Kd” value [1] was 52.8 nM and the “apparent Kd” value [2] was 276 nM.
In the case of “AAUAACAGAGGAUAUACUGUUUUAUGUGUUUGUUGUUUUAAACAUGAGGAUCACCCAUGUAGAAGGCUGAAUAA”, the “apparent Kd” value [1] is reported as 19.3 nM and the “apparent Kd” value [2] is reported as 20.3 nM.
In the case of “AUGGACGUCGUAGGAUAUGUAGGAUUCUCCUACAUGAGGAUCACCCAUGUUGACGUGGAGGACGGACAGAAGGACGGUGUCCAU”, the “apparent Kd” value [3] is reported as 7.22 nM and the “apparent Kd” value [4] is reported as 4.8 nM.
With “UGUGCGUUGAUCUUCGAUCGGUGUACAUGAGGAUCACCCAUGUAGGAUAUUCUAAGACGCAGAUAGGAGAAGGACAUUGGUUUU” the “apparent Kd” value [1] was 22.9 nM and the “apparent Kd” value [2] was 64.1 nM.
“UGAACUUCAGAGAAGGUCGGAUGGCAACGGUCCGAAGGAUAUCUGGAAACAUGAGGAUCACCCAUGUAACCGGGUGGAUGUCCU” was tested, and the “apparent Kd” value [1] was 35 nM and the “apparent Kd” value [2] was 113 nM.
In the case of “CUUGUACAUGAGGAUCACCCAUGUUAGGAUAUCUCGCCGUCGGCUUGCCGACGGUAUUAGAGAAGGGACUUGGG”, the “apparent Kd” value [1] is reported as 56 nM and the “apparent Kd” value [2] is reported as 33 nM.
“UUACUCAUGUAAGGAUAUGCAGCCGUGUCGGCUGCAGAAGGUACUAUAAUACAUGAGGAUCACCCAUGUCUAUAAAAUAAAGAC” was tested, and the “apparent Kd” value [3] was 48 nM and the “apparent Kd” value [4] was 26.8 nM.
For “UAUUAUAUGGAGAAGGACAUGAGGAUCACCCAUGUCGCCGGGCCCGGGAAACCGGGCCCGGCCAUGUAGGAUAUCCGUAUGGUA”, the “apparent Kd” value [1] was 6 nM and the “apparent Kd” value [2] was 7.96 nM.
With “GGCUGGCAGCUAGGAUAUGGGCGGUCACAUGAGGAUCACCCAUGUCAACAUCAAAACCAGAUUAACCAGAAGGAGCUGCGGAUU” the “apparent Kd” value [3] was 32.7 nM and the “apparent Kd” value [4] was 502 nM.
“AAAAAGACAGGAUAUACAUGAAAAAAAAAAAAAAAAAAAAAACAUGAGGAUCACCCAUGUAGAAGGGUCAAAAA” was tested, and the “apparent Kd” value [1] was 111 nM and the “apparent Kd” value [2] was 106 nM.
“UUUGUGUCAGGAUAUCGGGCCAGCAAUACGGUAUGUGGGCACGAGAAGGGACAUGAGGAUCACCCAUGUGCCUU” was tested, and the “apparent Kd” value [1] was 14.8 nM and the “apparent Kd” value [2] was 16.4 nM.
“GAAUAGGCAGGAUAUACAUGAGGAUCACCCAUGUGCUUGCGAUCGGCAAGCGAACAACGUAGAAGGGCCUUAAC” was tested, and the “apparent Kd” value [1] was 16.2 nM and the “apparent Kd” value [2] was 37.3 nM.
“UAUAAUUAGUAGAAGGACGGUGAGUAAGAGGUCGUAGGAUAUACAACUGACAUGAGGAUCACCCAUGUGUGUAUGUUGGGAAGG” was tested, and the “apparent Kd” value [1] was 11.1 nM and the “apparent Kd” value [2] was 9.9 nM.
In the case of “GCCAUCGUAUGAGGAUAUGCUCCGGUUUCCGGAGCAGAAGGCAUGUCAUAAGACAUGAGGAUCACCCAUGUAGUUAAGAUGGCA”, the “apparent Kd” value [3] is reported as 135 nM and the “apparent Kd” value [4] is reported as 9.66 nM.
“CGACGUUGAGAGAAGGAGUAAAAUACAUGAGGAUCACCCAUGUCAGGUGCUAGGAUAUCUUCGCGUGGCAGGGUCGGCCCGUGU” was tested, and the “apparent Kd” value [3] was 66 nM and the “apparent Kd” value [4] was 14.3 nM.
With “GUAGCUAUCGGAGGAUAUUCAUACCGAAAACGGACAUGAGGAUCACCCAUGUGGCGAAAGUCUUGGGAGAAGGCCGAUAGCUAC” the “apparent Kd” value [3] was 39.2 nM and the “apparent Kd” value [4] was 7.62 nM.
With “GCUAUAGAUGUAGGAUAUCAUAUAGAAGCUAUGUGAGAAGGACAUGAGGAUCACCCAUGUCAAUGGAUGGAGAGAAGUUAUGGC” the “apparent Kd” value [1] was 75.3 nM and the “apparent Kd” value [2] was 104 nM.
In the case of “GCGCCAUCGUGAGAUGGCGUACCAACAUGAGGAUCACCCAUGUAGGAUAUCGAUUGCUUUGCAGUCGAGAAGGGCAUGAUAAGU”, the “apparent Kd” value [1] is reported as 22 nM and the “apparent Kd” value [2] is reported as 28.4 nM.
In the case of “AUGCUUCACACAGGAUAUACAUGAGGAUCACCCAUGUGUCCUCCGUAGCUGACACGAGCUACGCUGUAGAAGGGUGUGAAGCAU”, the “apparent Kd” value [1] is reported as 234 nM and the “apparent Kd” value [2] is reported as 223 nM.
For “UUGUGGGAGCAGGAUAUCUUAUUUUGGUUUUGUGGAGAAGGGCUGACAUGAGGAUCACCCAUGUGGUCCUAGAU”, the “apparent Kd” value [1] was 21.7 nM and the “apparent Kd” value [2] was 36.5 nM.
With “CUUCAGUGAGGAUAUACAUAACGGGACGUUAAUAUCGUUAGGUAGAAGGCACAUGAGGAUCACCCAUGUUUAAA” the “apparent Kd” value [1] was 92 nM and the “apparent Kd” value [2] was 66 nM.
In the case of “CCACGUCACAUUUACAUGAGGAUCACCCAUGUCGAAAGACAUGAGGAUAUGCUACCUAAUUGGUAGCAGAAGGCAUGGACGUGG”, the “apparent Kd” value [3] is reported as 203 nM and the “apparent Kd” value [4] is reported as 284 nM.
In the case of “GCGCGCGCAGGAUAUACAUGAGGAUCACCCAUGUAGCGCGCGCGUAUUUGUGUGUGUUGUAGAAGGGUGUGUGU”, the “apparent Kd” value [1] is reported as 20 nM and the “apparent Kd” value [2] is reported as 18.2 nM.
For “GUUAUGCAGCAGGAUAUCCAUCCGCGGUAUGAUGGAGAAGGGCUGACAUGAGGAUCACCCAUGUGCGUCCUAGG”, the “apparent Kd” value [1] was 40.3 nM and the “apparent Kd” value [2] was 97.1 nM.
In the case of “GGGUACAUCGGAGGAUAUCAUGUAAAUACAUGAGGAUCACCCAUGUCGAUGGAGACAUCGGAGAUUGAGAAGGCCGCUGUACCG”, the “apparent Kd” value [3] is reported as 176 nM and the “apparent Kd” value [4] is reported as 9.92 nM.
